Screens (PubChem BioAssay)
Shown are actives, neighbours in structure and some others; about 3.8% of the full set was active somewhere.
Xi reactivation: reactivates the inactive X chromosome in mouse fibroblasts; activation, % at 7.58 µM; AID 743238; 0.055% of 360,000 active; XiGFP mouse fibroblasts, % GFP-positive cells imaging, 3 d; cells co-treated with 5-aza-dC sensitizer; scaled so ellipticine positive control = 100%;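 active = mean normalized replicate activation at least 10% and every replicate at or above 10%; inconclusive = only one of the two criteria met; inactive = mean below 10% and not all replicates reach 10%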;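 note: 0% = median of on-plate neutral control wells and 100% = ellipticine 6 µM median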
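System: 68-5-11 XiGFP fibroblast line | Buffer or medium: DMEM containing 5-aza-dC | Compound: Single point | Times: Compounds 3 days, fix/stain 15 min at room temperature | Benchmarks: Positive control ellipticine, 6 µM final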
FGF22 binding: FGF22 (human) thermal shift binding | AID 651658 | activity (Tm shift, normalised), % at 9.99 µM | 1.5% of 340,000 active | recombinant FGF22 thermal shift, SYPRO orange fluorescence; percent of sucrose octasulfate shift, DMSO zero | Q9HCT0;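 active = mean Tm shift, scaled 0 neutral to 100 positive control, at about 1.3% or above, every replicate too, limit read from the data; inconclusive = no clear call, values can overlap the other calls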
Target sequence (Q9HCT0 whole entry, looked up): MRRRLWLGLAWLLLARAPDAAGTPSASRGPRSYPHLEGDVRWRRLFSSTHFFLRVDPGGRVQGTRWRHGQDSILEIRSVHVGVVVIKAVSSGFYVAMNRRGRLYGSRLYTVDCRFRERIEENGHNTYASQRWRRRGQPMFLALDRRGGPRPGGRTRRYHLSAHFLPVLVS
DENV2 CPE rescue: inhibitors of DENV2 cytopathic effect; DENV2-infected cells, cytopathic effect rescue, plate reader; AID 651640; 1.7% of 350,000 active; CPE inhibition, % at 9.99 µM; in the data active = CPE inhibition above about 20%, passing the limit was not always enough; inconclusive = no clear call, values can overlap the other calls; tested in BHK-21 cells;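 note: 0% = median of neutral control wells and 100% = median of positive control wells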
ARNT-TACC3 inh: disruptors of human ARNT/TACC3 interaction; AlphaScreen His-ARNT PAS-B/GST-TACC3 binding, luminescence; TACC3 fragment carries E629A point mutation; 0.66% of 390,000 active; Q9Y6A5; inhibition, % at 9.99 µM;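 active = mean inhibition of replicates at least 50% and at least half of replicates each reaching 50%; inconclusive = half or more replicates reach 50% but mean below 50%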;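 note: 0% = complete ARNT plus TACC3 wells and 100% = ARNT alone without TACC3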
FN deposition inh: fibronectin deposition inhibition; AH1F fibroblasts, Alexa488-fibronectin deposition fluorescence, overnight; inhibition, % at 12.6 µM; 0.086% of 350,000 active;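 active = mean inhibition across replicates of 30% or more, regardless of how many single replicates reach that level; inconclusive = mean under 30% yet at least half of replicates reach 30%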;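 note: positive control wells lacked labelled fibronectin entirely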
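Assay system: AH1F fibroblasts assembling fluorescent fibronectin matrix; Amount: 10000 AH1F cells per well; Buffer or medium: DMEM, 2% serum; Probe or stimulus: Alexa488-fibronectin, 24 nM final in well; Doses: single compound dose, delivered by pin transfer; Incubation: 1 h adhesion, overnight exposure; Measured by: fluorescence 485/525 nm; Read-out: fibronectin deposition inhibition.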
SIRT5 inh: sirtuin-5 (human) deacylase inhibition; 1.1% of 330,000 active; Q9NXA8; Purified SirT5, succinyl-peptide AMC, trypsin-coupled fluorescence; inhibition, % at 15 µM; AID 652115; in the data active = inhibition above about 15%; inconclusive = no clear call, values can overlap the other calls
Target sequence (Q9NXA8 whole entry, looked up): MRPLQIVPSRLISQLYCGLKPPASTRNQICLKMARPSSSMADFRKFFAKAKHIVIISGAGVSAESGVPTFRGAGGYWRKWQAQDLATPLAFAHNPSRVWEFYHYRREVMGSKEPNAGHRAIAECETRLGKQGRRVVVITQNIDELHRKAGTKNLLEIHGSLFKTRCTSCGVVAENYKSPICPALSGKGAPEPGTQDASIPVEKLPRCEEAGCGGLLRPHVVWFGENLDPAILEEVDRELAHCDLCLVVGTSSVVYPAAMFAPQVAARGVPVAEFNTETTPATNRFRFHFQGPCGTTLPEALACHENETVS
* = called active by the depositor; u = inconclusive; x = no result shown; + = active, no number.

SMILES	Xi reactivation	FGF22 binding	DENV2 CPE rescue	ARNT-TACC3 inh	FN deposition inh	SIRT5 inh
Cc1ccccc1S(=O)(=O)N1C[C@@H](O)COC[C@@H]2O[C@H](CC(=O)N3CCCCC3)CC[C@H]21	0	0	110*	-3	-8	-2
C[C@@H]1CN([C@@H](C)CO)C(=O)c2cc(NC(=O)NC3CCCCC3)ccc2O[C@H]1CN(C)S(=O)(=O)c1ccccc1	0	0	-10	-3	-10	0
O=C(CC1CC1)N1CC2(C1)[C@@H](c1ccccc1)[C@@H](CO)N2C(=O)c1cccnc1	0	0	-3	x	x	-6
COc1cc(CN2CC3(CCN(S(=O)(=O)c4cn(C)cn4)CC3)c3c(n(C)c4cc(OC)ccc34)[C@@H]2CO)cc(OC)c1	0	x	0	x	1	-2
CO[C@H]1CN(C)C(=O)c2cc(NC(C)=O)ccc2OC[C@H](C)N(C(=O)CC2CC2)C[C@@H]1C	0	0	36*	-10	-1	-1
Cc1noc(C)c1S(=O)(=O)Nc1ccc2c(c1)C(=O)N([C@H](C)CO)C[C@H](C)[C@@H](CN(C)C(=O)NC(C)C)OCCCC[C@H](C)O2	0	0	24*	-5	-4	-5
COCCNC(=O)C[C@H]1CC[C@H]2[C@H](COc3ccc(NC(=O)Cc4ccccc4)cc3C(=O)N2C)O1	0	0	0	-6	-2	-2
Cc1ccc(C(=O)NCC(=O)OCC(=O)NCC(F)(F)F)cc1	0	44*	-1	0	-6	-1
COc1ccc(S(=O)(=O)N(C)C[C@@H]2Oc3c(NS(=O)(=O)c4cn(C)cn4)cccc3C(=O)N([C@@H](C)CO)C[C@H]2C)cc1	0	0	16	x	x	0
C[C@@H]1CN([C@H](C)CO)C(=O)c2cccc(NC(=O)Nc3ccc(C(F)(F)F)cc3)c2O[C@H]1CN(C)Cc1ccc2c(c1)OCO2	0	-1	3	5	5	2
COc1ccc(Cc2noc(CN3CCN(Cc4cccc(Cl)c4)CC3)n2)cc1OC	0	44*	-2	3	x	1
CCCN(C)C[C@H]1Oc2ncc(C#CC3CC3)cc2C(=O)N([C@H](C)CO)C[C@H]1C	0	x	x	x	10	x
COc1ccc(NC(=O)N(C)C[C@@H]2Oc3ncc(C#CC(C)C)cc3C(=O)N([C@@H](C)CO)C[C@@H]2C)cc1	0	-1	53*	-2	-8	7
C[C@@H]1CCCCO[C@@H](CN(C)Cc2ccc3c(c2)OCO3)[C@H](C)CN([C@H](C)CO)C(=O)c2cc(NC(=O)Nc3ccc4c(c3)OCO4)ccc2O1	0	-1	-24	20	6	2
CCCn1c(SCc2nc3ccccc3s2)n[nH]c1=O	0	0	1	1	4	-1
O=C(c1ccc(Cl)cc1[N+](=O)[O-])N1CCc2ccccc2C1	0	43*	x	0	-8	1
Cc1ccc(S(=O)(=O)c2c(C)cc(C)nc2Oc2cccc(C(F)(F)F)c2)cc1	x	x	x	+	x	x
O=C(Cc1cccnc1)N[C@@H]1CC[C@H](CCn2cc(-c3ccccc3F)nn2)O[C@@H]1CO	0	1	45*	6	x	-1
C[C@@H]1CN([C@H](C)CO)S(=O)(=O)c2ccc(C#Cc3ccccc3)cc2O[C@H]1CN(C)C(=O)CN(C)C	0	0	24*	6	10	-4
CC(C)NC(=O)Nc1ccc2c(c1)C(=O)N(C)C[C@@H](C)[C@H](CN(C)C(=O)NC(C)C)O2	0	x	x	x	9	x
CC(=O)NC[C@H]1[C@H](c2ccc(C3=CCCC3)cc2)[C@@H](CO)N1C(=O)NC(C)C	0	x	-8	-5	4	x
CCCC(=O)Nc1ccc2c(c1)OC[C@H](C)NC[C@H](C)[C@@H](OC)CN(C)C2=O	0	x	-8	x	-6	-2
O=C(c1cccs1)N1CCN=C1SCc1ccc(Cl)cc1	0	0	2	4	x	-2
C[C@@H]1CN([C@H](C)CO)C(=O)c2c(c3ccccc3n2C)-c2ccccc2CO[C@@H]1CN(C)Cc1ccccc1	0	x	x	x	-11	x
CC1=NN(c2ccc(C(=O)O)cc2)C(=O)/C1=C\c1ccc(OC(=O)c2cccs2)cc1	0	43*	-3	28	7	2
SMILES	Xi reactivation	FGF22 binding	DENV2 CPE rescue	ARNT-TACC3 inh	FN deposition inh	SIRT5 inh
CC(Sc1nc2ccccc2c(=O)n1CCCN1CCOCC1)C(=O)N1CCc2ccccc21 (configuration not stated)	0	44*	-1	-15	-3	-7
C[C@H](CO)N1C[C@H](C)[C@@H](CN(C)Cc2ccc3c(c2)OCO3)Oc2ccc(NC(=O)Cc3ccccc3)cc2CC1=O	0	0	-7	5	8	4
COc1ccccc1NC(=O)N[C@@H]1CC[C@H](CCNS(=O)(=O)c2ccc(Cl)cc2)O[C@H]1CO	0	0	-1	10	1	5
O=C(CCNC(=O)c1ccco1)NCCc1ccc(Cl)cc1	0	0	-1	1	2	0
CCc1nc(N)nc(N)c1-c1ccc(N(C)Cc2ccccc2)c([N+](=O)[O-])c1	0	0	4	5	2	x
COc1ccccc1-c1nnc2sc(-c3ccc(N(C)C)cc3)nn12	0	0	42*	-5	-3	-2
CC(C)C[C@@H]1CN(CCCC[C@H]2CNC(=O)C(=O)N2CCC2CCCCC2)C(=O)C(=O)N1Cc1ccccc1	0	0	24*	x	-1	7
Cc1noc(C)c1NC(=O)N(C)C[C@@H]1Oc2ccc(NC(=O)Cc3ccccc3)cc2CC(=O)N([C@H](C)CO)C[C@H]1C	0	0	6	1	-8	-4
CCCCNC(=O)C1(C)CCN1C(=O)c1cc(-c2cccs2)oc1C (configuration not stated)	0	0	33*	x	x	x
Nc1nc(-c2ccc3c(c2)NC(=O)CO3)cs1	x	x	x	0	x	x
C[C@@H]1CN([C@@H](C)CO)C(=O)c2ccccc2-c2ccccc2CO[C@@H]1CN(C)C(=O)Nc1ccccc1C(F)(F)F	0	0	2	-3	-1	-2
Cc1[nH]c2ccccc2c1/C=N/NC(=O)c1cccc(S(=O)(=O)Nc2cccc(C(F)(F)F)c2)c1	0	43*	x	0	-6	1
COc1ccc(CN(C)C[C@@H]2OCCCC[C@H](C)Oc3ccc(NC(=O)Cc4ccccc4)cc3C(=O)N([C@@H](C)CO)C[C@H]2C)cc1	1	0	27*	6	x	x
CN1c2ccccc2Oc2nnc(Cl)cc21	0	0	6	5	-16	-3
COC(=O)C[C@H]1C=C[C@@H](NC(=O)c2ccccc2)[C@H](CO)O1	0	0	-10	-11	x	-1
C[C@@H]1CN([C@@H](C)CO)S(=O)(=O)c2ccc(Br)cc2O[C@H]1CN(C)CC1CCCC1	1	0	8	-1	-1	7
CCC1C(c2ccccc2)N(C)C(c2ccccc2)CC1(O)c1ccccc1 (configuration not stated)	0	44*	x	-1	8	-1
O=C(COC(=O)c1c[nH]c(=O)[nH]c1=O)Nc1ccccc1F	0	43*	5	-2	-1	1
CN1CCN(C(=O)C[C@H]2CC[C@H]3[C@@H](COC[C@@H](O)CN3Cc3cccc(-c4ccncc4)c3)O2)CC1	0	0	-4	-3	2	0
Cc1c(CCC(=O)N[C@@H](C)C(=O)O)c(=O)oc2cc3occ(-c4ccccc4)c3cc12	0	0	-2	49*	4	-15
